Source: ChEMBL document CHEMBL3097989, “Antimicrobial activity of de novo designed cationic peptides against multi-resistant clinical isolates” (Eur J Med Chem, 2014)

How the values were obtained:
Format in all cases: functional
Escherichia coli [1] = experiment: Antibacterial activity against Escherichia coli M9884 by microdilution test
In short: (§1)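 MIC by standard broth microdilution following CLSI recommendations, in Mueller Hinton broth supplemented with Ca²⁺ (20-25mg/L) and Mg²⁺ (10-12.5mg/L); peptides tested against a panel of multi-resistant clinical isolates plus ATCC reference strains.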

Klebsiella pneumoniae [2] = experiment: Antibacterial activity against Klebsiella pneumoniae M11245 clinical isolate expressing blaKPC-2 and blaPER-2 gene by microdilution test; in short: as §1
Escherichia coli [3] = experiment: Antibacterial activity against Escherichia coli PNEU23 clinical isolate expressing blaOXA-GIII and blaTEM-1 gene by microdilution test; in short: as §1
Enterococcus faecalis [4] = experiment: Antibacterial activity against Enterococcus faecalis M6383 clinical isolate expressing vanA gene by microdilution test; in short: as §1
Staphylococcus aureus [5] = experiment: Antibacterial activity against Staphylococcus aureus P28 clinical isolate expressing ermA gene by microdilution test
In short: (§2)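 MIC by standard broth microdilution following CLSI recommendations, in Mueller Hinton broth supplemented with Ca²⁺ (20-25 mg/L) and Mg²⁺ (10-12.5 mg/L); ATCC reference strains included in the panel.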

[6] = tested on: Staphylococcus saprophyticus; experiment: Antibacterial activity against Staphylococcus saprophyticus M2981 clinical isolate expressing mecA gene by microdilution test; in short: as §2
Pseudomonas aeruginosa [7] = experiment: Antibacterial activity against Pseudomonas aeruginosa M7525 clinical isolate expressing blaSPM gene by microdilution test; in short: as §2
Klebsiella pneumoniae [8] = experiment: Antibacterial activity against Klebsiella pneumoniae M9375 clinical isolate expressing blaCTX-M-2, blaTEM-1 and blaSHV-1 gene by microdilution test; in short: as §1
Staphylococcus aureus [9] = experiment: Antibacterial activity against Staphylococcus aureus P239 clinical isolate expressing ermC gene by microdilution test; in short: as §2
Acinetobacter sp. [10] = experiment: Antibacterial activity against Acinetobacter sp. M7489 clinical isolate expressing blaOXA-51 and blaTEM gene by microdilution test; in short: as §1
Staphylococcus aureus [11] = experiment: Antibacterial activity against Staphylococcus aureus P204 clinical isolate expressing ermA gene by microdilution test; in short: as §2
[12] = tested on: Staphylococcus epidermidis; experiment: Antibacterial activity against Staphylococcus epidermidis M2923 by microdilution test; in short: as §2
Staphylococcus aureus [13] = experiment: Antibacterial activity against Staphylococcus aureus M4046 clinical isolate expressing mecA gene by microdilution test; in short: as §2
[14] = tested on: Staphylococcus saprophyticus; experiment: Antibacterial activity against Staphylococcus saprophyticus M4070 clinical isolate expressing mecA gene by microdilution test; in short: as §2
[15] = tested on: Staphylococcus haemolyticus; experiment: Antibacterial activity against Staphylococcus haemolyticus M3014 by microdilution test; in short: as §2
Escherichia coli [16] = experiment: Antibacterial activity against Escherichia coli M9209 clinical isolate expressing blaKPC-2 gene by microdilution test; in short: as §1
Enterococcus faecalis [17] = experiment: Antibacterial activity against Enterococcus faecalis M6983 clinical isolate expressing vanA gene by microdilution test; in short: as §1
Klebsiella pneumoniae [18] = experiment: Antibacterial activity against Klebsiella pneumoniae M9310 clinical isolate expressing blaCTX-M-2, blaTEM-1 and blaSHV-1 gene by microdilution test; in short: as §1
Pseudomonas aeruginosa [19] = experiment: Antibacterial activity against Pseudomonas aeruginosa M7723 clinical isolate expressing blaKPC-2 gene by microdilution test; in short: as §2
[20] = tested on: Staphylococcus epidermidis; experiment: Antibacterial activity against Staphylococcus epidermidis M2919 clinical isolate expressing mecA gene by microdilution test; in short: as §2
Enterococcus faecium [21] = experiment: Antibacterial activity against Enterococcus faecium M2304 clinical isolate expressing vanA gene by microdilution test; in short: as §1
Enterococcus faecium [22] = experiment: Antibacterial activity against Enterococcus faecium M2481 clinical isolate expressing vanB gene by microdilution test; in short: as §1
Staphylococcus warneri = experiment: Antibacterial activity against Staphylococcus warneri M6823 clinical isolate expressing mecA gene by microdilution test; in short: as §2
Staphylococcus aureus [23] = experiment: Antibacterial activity against Staphylococcus aureus M2832 clinical isolate expressing mecA gene by microdilution test; in short: as §2
Escherichia coli [24] = experiment: Antibacterial activity against Escherichia coli M5306 clinical isolate expressing blaPER-2, blaCTX-M-2 and blaTEM-1 gene by microdilution test; in short: as §1
Staphylococcus cohnii = experiment: Antibacterial activity against Staphylococcus cohnii M6767 clinical isolate expressing mecA gene by microdilution test; in short: as §2
Klebsiella pneumoniae [25] = experiment: Antibacterial activity against Klebsiella pneumoniae M1803 clinical isolate expressing blaPER-2, blaCTX-M-2, blaTEM-1, blaSHV and blaOXA-9 gene by microdilution test; in short: as §1
Escherichia coli [26] = experiment: Antibacterial activity against Escherichia coli M7859 clinical isolate expressing blaCIT gene by microdilution test; in short: as §1
Pseudomonas aeruginosa [27] = experiment: Antibacterial activity against Pseudomonas aeruginosa PCOS12 by microdilution test; in short: as §2
[28] = tested on: Staphylococcus epidermidis; experiment: Antibacterial activity against Staphylococcus epidermidis M2931 by microdilution test; in short: as §2
Enterococcus faecium [29] = experiment: Antibacterial activity against Enterococcus faecium PZAP95 by microdilution test; in short: as §1
Klebsiella pneumoniae [30] = experiment: Antibacterial activity against Klebsiella pneumoniae M13540 clinical isolate expressing blaKPC-2 gene by microdilution test; in short: as §1
Escherichia coli [31] = experiment: Antibacterial activity against Escherichia coli PCOS15 clinical isolate expressing blaPER-2 and blaTEM-1 gene by microdilution test; in short: as §1
Pseudomonas aeruginosa [32] = experiment: Antibacterial activity against Pseudomonas aeruginosa M7907 clinical isolate expressing blaPER gene by microdilution test; in short: as §2
Enterococcus faecalis [33] = experiment: Antibacterial activity against Enterococcus faecalis M6534 clinical isolate expressing vanB gene by microdilution test; in short: as §1
Enterococcus faecium [34] = experiment: Antibacterial activity against Enterococcus faecium M2664 clinical isolate expressing vanA gene by microdilution test; in short: as §1
Acinetobacter sp. [35] = experiment: Antibacterial activity against Acinetobacter sp. M7978 clinical isolate expressing blaIMP-1 gene by microdilution test; in short: as §1
Staphylococcus aureus [36] = experiment: Antibacterial activity against Staphylococcus aureus M6276 clinical isolate expressing ermA and lnuA gene by microdilution test; in short: as §2
Acinetobacter sp. [37] = experiment: Antibacterial activity against Acinetobacter sp. PFAV1 clinical isolate expressing blaOXA-51, blaOXA-58 and blaPER gene by microdilution test; in short: as §1
Escherichia coli [38] = experiment: Antibacterial activity against Escherichia coli PLCA1 clinical isolate expressing blaCTX-M-2 and blaTEM-1 gene by microdilution test; in short: as §1
Acinetobacter sp. [39] = experiment: Antibacterial activity against Acinetobacter sp. M5179 clinical isolate expressing blaOXA-51 gene by microdilution test; in short: as §1
Enterococcus faecalis [40] = experiment: Antibacterial activity against Enterococcus faecalis M4449 clinical isolate expressing vanA gene by microdilution test; in short: as §1
Klebsiella pneumoniae [41] = experiment: Antibacterial activity against Klebsiella pneumoniae M9885 clinical isolate expressing blaKPC-2 gene by microdilution test; in short: as §1
Enterococcus gallinarum [42] = experiment: Antibacterial activity against Enterococcus gallinarum M2723 clinical isolate expressing vanC1 and vanA gene by microdilution test; in short: as §1
[43] = tested on: Staphylococcus haemolyticus; experiment: Antibacterial activity against Staphylococcus haemolyticus M2976 clinical isolate expressing mecA gene by microdilution test; in short: as §2
Klebsiella pneumoniae [44] = experiment: Antibacterial activity against Klebsiella pneumoniae M5825 clinical isolate expressing blaGES-3 and blaCTX-M-2 gene by microdilution test; in short: as §1
Pseudomonas aeruginosa [45] = experiment: Antibacterial activity against Pseudomonas aeruginosa M7712 clinical isolate expressing blaSPM gene by microdilution test; in short: as §2
Escherichia coli [46] = experiment: Antibacterial activity against Escherichia coli ATCC 25922 by microdilution test; in short: as §1
Enterococcus gallinarum [47] = experiment: Antibacterial activity against Enterococcus gallinarum M2685 clinical isolate expressing vanC1 and vanA gene by microdilution test; in short: as §1
Pseudomonas aeruginosa [48] = experiment: Antibacterial activity against Pseudomonas aeruginosa M5470 by microdilution test; in short: as §2
Klebsiella pneumoniae [49] = experiment: Antibacterial activity against Klebsiella pneumoniae M9170 clinical isolate expressing blaOXA-GIII gene by microdilution test; in short: as §1
Acinetobacter sp. [50] = experiment: Antibacterial activity against Acinetobacter sp. M9665 clinical isolate expressing blaOXA-51 gene by microdilution test; in short: as §1

H-RIVQRIKKWLLKWKKLGY-NH2
MIC90 (Escherichia coli [1]): 32 µg/mL
MIC90 (Klebsiella pneumoniae [2]): 8 µg/mL
MIC90 (Escherichia coli [3]): 32 µg/mL
MIC90 (Enterococcus faecalis [4]): 128 µg/mL
MIC90 (Staphylococcus aureus [5]): 64 µg/mL
MIC90 [6]: 8 µg/mL
MIC90 (Pseudomonas aeruginosa [7]): 64 µg/mL
MIC90 (Klebsiella pneumoniae [8]): 16 µg/mL
MIC90 (Staphylococcus aureus [9]): 64 µg/mL
MIC90 (Acinetobacter sp. [10]): 64 µg/mL
MIC90 (Staphylococcus aureus [11]): 32 µg/mL
MIC90 [12]: 16 µg/mL
MIC90 (Staphylococcus aureus [13]): 32 µg/mL
MIC90 [14]: 8 µg/mL
MIC90 [15]: 8 µg/mL
MIC90 (Escherichia coli [16]): 128 µg/mL
MIC90 (Enterococcus faecalis [17]): 128 µg/mL
MIC90 (Klebsiella pneumoniae [18]): 32 µg/mL
MIC90 (Pseudomonas aeruginosa [19]): 32 µg/mL
MIC90 [20]: 8 µg/mL
MIC90 (Enterococcus faecium [21]): 8 µg/mL
MIC90 (Enterococcus faecium [22]): 16 µg/mL
MIC90 (Staphylococcus warneri): 8 µg/mL
MIC90 (Staphylococcus aureus [23]): 64 µg/mL
MIC90 (Escherichia coli [24]): 64 µg/mL
MIC90 (Staphylococcus cohnii): 8 µg/mL
MIC90 (Klebsiella pneumoniae [25]): 64 µg/mL
MIC90 (Escherichia coli [26]): 16 µg/mL
MIC90 (Pseudomonas aeruginosa [27]): 64 µg/mL
MIC90 [28]: 8 µg/mL
MIC90 (Enterococcus faecium [29]): 16 µg/mL
MIC90 (Klebsiella pneumoniae [30]): 64 µg/mL
MIC90 (Escherichia coli [31]): 64 µg/mL
MIC90 (Pseudomonas aeruginosa [32]): 64 µg/mL
MIC90 (Enterococcus faecalis [33]): 256 µg/mL
MIC90 (Enterococcus faecium [34]): 8 µg/mL
MIC90 (Acinetobacter sp. [35]): 64 µg/mL
MIC90 (Staphylococcus aureus [36]): 64 µg/mL
MIC90 (Acinetobacter sp. [37]): 64 µg/mL
MIC90 (Escherichia coli [38]): 64 µg/mL
MIC90 (Acinetobacter sp. [39]): 64 µg/mL
MIC90 (Enterococcus faecalis [40]): 128 µg/mL
MIC90 (Klebsiella pneumoniae [41]): 32 µg/mL
MIC90 (Enterococcus gallinarum [42]): 16 µg/mL
MIC90 [43]: 8 µg/mL
MIC90 (Klebsiella pneumoniae [44]): 32 µg/mL
MIC90 (Pseudomonas aeruginosa [45]): 64 µg/mL
MIC90 (Escherichia coli [46]): 32 µg/mL
MIC90 (Enterococcus gallinarum [47]): 16 µg/mL
MIC90 (Pseudomonas aeruginosa [48]): 64 µg/mL
MIC90 (Klebsiella pneumoniae [49]): 64 µg/mL
MIC90 (Acinetobacter sp. [50]): 128 µg/mL
